Article PMC10172704 (Poultry Science, 2023)
Ends that are not written are not given here.

Columns and labels:
Experiment in all cases: Microdilution broth MIC/MBC
Conditions in all cases: synthesized identified peptides
S. aureus ATCC 29213 = format: cell-based, Staphylococcus aureus
How it was run: (§1)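 Broth microdilution per CLSI guideline, modified. Strains grown 18 h on tryptic soy agar, adjusted to 0.5 McFarland, then diluted in 0.85% NaCl to about 5 × 10^5 CFU/mL final. Suspension mixed with test compound in microplate wells and incubated 37°C, 18 h. Growth inhibition read at 600 nm. Positive control: 20 µg/mL kanamycin. Experiments done 3 times.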

B. cereus DMST 5040 = format: cell-based, Bacillus cereus
How it was run: as §1

S. Typhimurium TISTR 292 = format: cell-based, Salmonella typhimurium
How it was run: as §1

E. coli TISTR 780 = format: cell-based
How it was run: as §1

| Sequence | MIC (S. aureus ATCC 29213) | MIC (B. cereus DMST 5040) | MIC (S. Typhimurium TISTR 292) | MIC (E. coli TISTR 780) |
| --- | --- | --- | --- | --- |
| CASALLGA [CASALLGA] | 4 mM | 4 mM | 4 mM | >4 mM |
| HAAHTTGLGGPF [HAAHTTGLGGPF] | >4 mM | >4 mM | >4 mM | >4 mM |
| KGGDLGLFEPTL [KGGDLGLFEPTL] | 2 mM | 2 mM | 2 mM | >4 mM |
| KVLPLPFGGRSPGGGA [KVLPLPFGGRSPGGGA] | >4 mM | >4 mM | >4 mM | >4 mM |
| VTLKVPGVTL [VTLKVPGVTL] | >4 mM | >4 mM | >4 mM | >4 mM |
